Assay [1] has as its target MBT domain-containing protein 1 (Homo sapiens, UniProt Q05BQ5). Description: Inhibition of MBTD1 (unknown origin) after 30 mins by AlphaScreen assay. The gist of the method:
(§1)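 AlphaScreen competition with histone peptide. Compounds in 3-fold, 10-point dilutions, top 10 or 30 μM; buffer 20 mM Tris pH 8.0, 25 mM NaCl, 2 mM DTT, 0.05% Tween-20. Protein-peptide mix 30 min RT, then streptavidin donor plus nickel-chelate acceptor beads (GST acceptor beads for GST-tagged PHF23, JARID1A) 30 min RT dark. Protein-free His6-biotin peptide counterscreen.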

In assay [2] the target is T1, E3 ubiquitin-protein ligase UHRF1 (Homo sapiens, UniProt Q96T88).
T1 sequence (Q96T88 whole entry): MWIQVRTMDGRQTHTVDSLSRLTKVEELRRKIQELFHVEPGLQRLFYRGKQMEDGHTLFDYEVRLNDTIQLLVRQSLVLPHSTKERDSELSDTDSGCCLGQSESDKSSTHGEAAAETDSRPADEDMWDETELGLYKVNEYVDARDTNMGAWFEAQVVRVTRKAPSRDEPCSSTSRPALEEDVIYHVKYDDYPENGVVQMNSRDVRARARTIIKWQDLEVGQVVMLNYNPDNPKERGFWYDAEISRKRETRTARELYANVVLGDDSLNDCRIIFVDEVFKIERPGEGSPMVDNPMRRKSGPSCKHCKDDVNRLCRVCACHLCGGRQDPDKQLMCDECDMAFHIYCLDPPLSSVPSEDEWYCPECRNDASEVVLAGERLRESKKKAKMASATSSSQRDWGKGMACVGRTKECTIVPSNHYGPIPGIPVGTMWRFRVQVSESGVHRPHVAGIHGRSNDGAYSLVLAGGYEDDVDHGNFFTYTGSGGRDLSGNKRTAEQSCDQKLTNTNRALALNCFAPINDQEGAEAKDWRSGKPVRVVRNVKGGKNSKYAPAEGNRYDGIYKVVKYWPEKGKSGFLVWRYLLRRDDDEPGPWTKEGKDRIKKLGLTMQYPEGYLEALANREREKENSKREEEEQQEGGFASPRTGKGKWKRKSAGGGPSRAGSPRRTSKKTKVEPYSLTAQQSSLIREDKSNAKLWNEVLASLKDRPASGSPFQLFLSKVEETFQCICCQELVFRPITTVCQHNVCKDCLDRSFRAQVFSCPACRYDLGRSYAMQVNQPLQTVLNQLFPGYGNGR
Description: Inhibition of UHRF1 (unknown origin) after 30 mins by AlphaScreen assay. In short, it runs like this:
(§2)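 AlphaScreen competition with histone peptide. Compounds in 3-fold, 10-point dilutions, top 10 or 30 μM; buffer 20 mM Tris pH 8.0, 25 mM NaCl, 2 mM DTT, 0.05% Tween-20. Protein-peptide mix 30 min RT, then streptavidin donor plus nickel-chelate acceptor beads (GST acceptor beads for GST-tagged PHF23, JARID1A) 30 min RT dark. […] Protein-free His6-biotin peptide counterscreen.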
Background: In Alpha technology, singlet oxygen from a donor bead excites a nearby acceptor bead.

Assay [3] concerns the target T2, Lethal(3)malignant brain tumor-like protein 3 (Homo sapiens, UniProt Q96JM7).
T2 sequence (Q96JM7 whole entry): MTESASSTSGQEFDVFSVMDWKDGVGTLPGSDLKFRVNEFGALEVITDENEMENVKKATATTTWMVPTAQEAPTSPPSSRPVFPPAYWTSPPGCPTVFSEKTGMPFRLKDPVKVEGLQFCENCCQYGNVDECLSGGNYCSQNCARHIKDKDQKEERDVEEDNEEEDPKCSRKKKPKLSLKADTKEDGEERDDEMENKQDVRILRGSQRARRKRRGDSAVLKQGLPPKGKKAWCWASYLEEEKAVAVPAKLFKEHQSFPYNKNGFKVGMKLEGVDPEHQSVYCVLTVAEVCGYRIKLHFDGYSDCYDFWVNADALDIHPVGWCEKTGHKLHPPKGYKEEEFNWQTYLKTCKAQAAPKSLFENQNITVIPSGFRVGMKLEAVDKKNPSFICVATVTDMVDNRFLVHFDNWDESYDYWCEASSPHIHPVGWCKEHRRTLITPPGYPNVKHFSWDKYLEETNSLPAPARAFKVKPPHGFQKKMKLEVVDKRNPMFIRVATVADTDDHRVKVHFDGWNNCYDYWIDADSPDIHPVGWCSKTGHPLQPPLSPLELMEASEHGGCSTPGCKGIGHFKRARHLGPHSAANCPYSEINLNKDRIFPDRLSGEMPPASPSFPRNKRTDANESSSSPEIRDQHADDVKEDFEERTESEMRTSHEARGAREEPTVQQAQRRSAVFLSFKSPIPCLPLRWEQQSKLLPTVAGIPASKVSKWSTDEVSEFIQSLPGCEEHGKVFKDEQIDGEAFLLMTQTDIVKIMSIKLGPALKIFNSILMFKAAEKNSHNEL
Description: Inhibition of L3MBTL3 (unknown origin) after 30 mins by AlphaScreen assay. The gist of the method:
as §1

Assay [4] concerns the target T3, Lethal(3)malignant brain tumor-like protein 4 (Homo sapiens, UniProt Q8NA19).
T3 sequence (Q8NA19 whole entry): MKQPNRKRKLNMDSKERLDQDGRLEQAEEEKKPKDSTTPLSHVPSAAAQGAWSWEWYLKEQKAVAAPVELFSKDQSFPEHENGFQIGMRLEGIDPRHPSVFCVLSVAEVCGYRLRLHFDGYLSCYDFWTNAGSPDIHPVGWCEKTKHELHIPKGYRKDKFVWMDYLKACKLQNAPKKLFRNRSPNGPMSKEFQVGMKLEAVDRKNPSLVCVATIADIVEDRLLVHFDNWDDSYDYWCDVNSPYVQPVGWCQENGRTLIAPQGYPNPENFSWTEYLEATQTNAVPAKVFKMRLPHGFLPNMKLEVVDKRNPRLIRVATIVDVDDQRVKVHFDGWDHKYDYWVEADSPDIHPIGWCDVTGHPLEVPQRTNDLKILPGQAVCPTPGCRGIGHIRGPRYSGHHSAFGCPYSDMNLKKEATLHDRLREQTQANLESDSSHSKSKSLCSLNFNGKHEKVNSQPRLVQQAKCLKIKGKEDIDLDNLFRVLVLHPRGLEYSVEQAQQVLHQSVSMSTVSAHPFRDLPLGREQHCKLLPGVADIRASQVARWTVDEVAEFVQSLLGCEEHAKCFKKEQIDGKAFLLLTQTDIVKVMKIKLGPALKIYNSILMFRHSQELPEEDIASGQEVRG
The assay is described as follows: Inhibition of L3MBTL4 (unknown origin) after 30 mins by AlphaScreen assay. The gist of the method: as §1

A further assay has as its target TP53-binding protein 1 (Homo sapiens, UniProt Q12888). The assay is described as follows: Inhibition of 53BP1 (unknown origin) after 30 mins by AlphaScreen assay. In short, it runs like this:
as §2

Assay [5] has as its target T2, Lethal(3)malignant brain tumor-like protein 3. The assay is described as follows: Inhibition of L3MBTL3 (unknown origin) using H4K20me2 as substrate after 30 mins by LNCE-TR-FRET assay.
The target in another assay is PHD finger protein 23 (Homo sapiens, UniProt Q9BUL5). Description: Inhibition of PHF23 (unknown origin) after 30 mins by AlphaScreen assay. In short, it runs like this:
as §1

A value given as a limit tells only on which side of the number the result lay.

Sequence of PHD finger protein 23 (Q9BUL5 whole entry): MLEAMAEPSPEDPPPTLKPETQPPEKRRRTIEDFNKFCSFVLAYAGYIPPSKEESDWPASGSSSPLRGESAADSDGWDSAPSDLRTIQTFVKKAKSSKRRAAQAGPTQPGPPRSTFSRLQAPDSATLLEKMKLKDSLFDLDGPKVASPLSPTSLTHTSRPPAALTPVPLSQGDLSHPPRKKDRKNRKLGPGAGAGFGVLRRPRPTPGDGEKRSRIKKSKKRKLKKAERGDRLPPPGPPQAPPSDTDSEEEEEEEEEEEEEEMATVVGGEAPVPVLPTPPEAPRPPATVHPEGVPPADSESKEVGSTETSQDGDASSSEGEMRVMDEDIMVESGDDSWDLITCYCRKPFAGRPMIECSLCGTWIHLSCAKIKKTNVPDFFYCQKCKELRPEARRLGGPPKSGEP
Sequence of TP53-binding protein 1 (Q12888 whole entry): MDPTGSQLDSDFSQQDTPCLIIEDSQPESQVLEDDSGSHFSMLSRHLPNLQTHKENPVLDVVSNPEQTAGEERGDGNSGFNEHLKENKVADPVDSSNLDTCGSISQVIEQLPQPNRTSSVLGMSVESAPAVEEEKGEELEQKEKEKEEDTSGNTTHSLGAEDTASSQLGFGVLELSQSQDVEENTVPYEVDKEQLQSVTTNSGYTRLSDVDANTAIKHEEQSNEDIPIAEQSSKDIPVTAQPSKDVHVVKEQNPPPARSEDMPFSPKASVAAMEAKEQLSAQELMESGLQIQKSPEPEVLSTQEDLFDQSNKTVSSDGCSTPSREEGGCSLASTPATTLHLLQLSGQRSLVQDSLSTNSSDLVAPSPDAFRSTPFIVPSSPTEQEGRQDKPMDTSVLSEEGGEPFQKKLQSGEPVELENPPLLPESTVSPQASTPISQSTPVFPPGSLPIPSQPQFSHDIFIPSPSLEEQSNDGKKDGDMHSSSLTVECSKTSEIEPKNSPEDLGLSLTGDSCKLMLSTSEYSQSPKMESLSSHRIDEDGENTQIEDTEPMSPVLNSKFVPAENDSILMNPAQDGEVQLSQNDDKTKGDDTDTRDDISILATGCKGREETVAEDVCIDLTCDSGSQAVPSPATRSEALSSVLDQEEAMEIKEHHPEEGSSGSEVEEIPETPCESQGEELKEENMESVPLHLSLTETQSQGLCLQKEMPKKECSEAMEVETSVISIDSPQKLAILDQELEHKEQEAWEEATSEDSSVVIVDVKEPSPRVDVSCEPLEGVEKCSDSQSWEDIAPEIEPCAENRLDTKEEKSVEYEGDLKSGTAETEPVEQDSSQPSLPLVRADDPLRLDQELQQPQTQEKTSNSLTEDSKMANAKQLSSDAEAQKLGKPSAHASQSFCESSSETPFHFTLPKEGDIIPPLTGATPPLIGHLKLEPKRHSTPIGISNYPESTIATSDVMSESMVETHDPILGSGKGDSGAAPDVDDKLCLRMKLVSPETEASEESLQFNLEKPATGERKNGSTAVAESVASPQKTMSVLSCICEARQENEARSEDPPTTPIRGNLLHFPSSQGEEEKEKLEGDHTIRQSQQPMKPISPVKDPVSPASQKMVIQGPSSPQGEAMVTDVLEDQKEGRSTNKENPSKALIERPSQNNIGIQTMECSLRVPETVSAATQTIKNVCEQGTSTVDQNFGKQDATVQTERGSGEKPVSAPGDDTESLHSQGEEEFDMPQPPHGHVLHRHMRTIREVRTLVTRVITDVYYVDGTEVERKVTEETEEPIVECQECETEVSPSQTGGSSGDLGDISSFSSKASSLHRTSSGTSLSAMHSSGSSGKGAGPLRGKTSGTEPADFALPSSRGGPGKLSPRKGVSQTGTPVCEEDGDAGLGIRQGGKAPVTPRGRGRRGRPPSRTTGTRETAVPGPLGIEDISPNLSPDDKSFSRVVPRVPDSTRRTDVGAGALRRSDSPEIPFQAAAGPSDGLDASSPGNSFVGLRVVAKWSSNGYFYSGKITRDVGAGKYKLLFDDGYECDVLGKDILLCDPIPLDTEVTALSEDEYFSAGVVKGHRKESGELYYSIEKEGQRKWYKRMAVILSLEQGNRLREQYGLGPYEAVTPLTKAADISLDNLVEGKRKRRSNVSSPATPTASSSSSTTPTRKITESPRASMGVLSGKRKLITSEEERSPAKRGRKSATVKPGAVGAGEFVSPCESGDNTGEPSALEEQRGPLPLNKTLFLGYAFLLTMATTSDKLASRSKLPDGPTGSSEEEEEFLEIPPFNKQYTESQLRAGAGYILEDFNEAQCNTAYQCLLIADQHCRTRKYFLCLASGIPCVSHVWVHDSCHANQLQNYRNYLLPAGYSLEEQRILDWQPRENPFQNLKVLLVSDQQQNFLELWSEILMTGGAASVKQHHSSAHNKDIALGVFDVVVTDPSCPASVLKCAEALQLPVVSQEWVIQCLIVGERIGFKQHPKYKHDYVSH
Sequence of MBT domain-containing protein 1 (Q05BQ5 whole entry, the tested form may be a part): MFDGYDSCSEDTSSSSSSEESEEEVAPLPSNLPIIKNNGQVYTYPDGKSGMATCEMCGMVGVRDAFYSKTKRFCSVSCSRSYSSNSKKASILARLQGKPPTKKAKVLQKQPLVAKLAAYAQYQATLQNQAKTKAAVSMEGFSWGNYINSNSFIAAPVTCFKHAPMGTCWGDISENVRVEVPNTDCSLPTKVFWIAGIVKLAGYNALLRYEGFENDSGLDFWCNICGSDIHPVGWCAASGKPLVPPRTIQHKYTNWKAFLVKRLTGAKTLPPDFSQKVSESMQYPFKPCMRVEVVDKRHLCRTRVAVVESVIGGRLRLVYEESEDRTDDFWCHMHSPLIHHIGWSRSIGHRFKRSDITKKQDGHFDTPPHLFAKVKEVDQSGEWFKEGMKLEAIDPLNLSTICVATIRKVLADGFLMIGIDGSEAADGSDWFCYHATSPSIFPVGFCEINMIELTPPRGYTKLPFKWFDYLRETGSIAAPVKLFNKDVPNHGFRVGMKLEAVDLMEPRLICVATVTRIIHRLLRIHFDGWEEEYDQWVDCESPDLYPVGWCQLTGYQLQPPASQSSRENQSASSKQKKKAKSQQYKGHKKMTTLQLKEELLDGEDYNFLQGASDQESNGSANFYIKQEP

On to `CCN1Cc2ccc(NC(=O)c3ccc(C(=O)N4CC5CCC(C4)C5N4CCCC4)cc3)cc2C1` (stereo not drawn), for which the IC50 in assay [1] is greater than 10 µM; in assay [2] it was greater than 10 µM; in assay [3], 0.24 µM; in assay [4] it was greater than 10 µM; on TP53-binding protein 1, greater than 10 µM; in assay [5] it was 0.15 µM. This compound had an IC50 against PHD finger protein 23 greater than 10 µM.

As to `O=C(c1ccc(C(=O)N2CCC(N3CCCC3)CC2)cc1)N1CCC(C2CCCN2)CC1` (stereo not drawn), the IC50 in assay [2] was greater than 10 µM; in assay [3], 0.12 µM; in assay [4], greater than 10 µM; on TP53-binding protein 1 it was greater than 10 µM; in assay [5], 0.092 µM; against PHD finger protein 23, greater than 10 µM.

Take `O=C(c1ccc(C(=O)N2CCC3(CCNC3)C2)cc1)N1CCC(N2CCCC2)CC1` (stereo not drawn): the IC50 in assay [1] was greater than 10 µM; in assay [2], greater than 10 µM; in assay [3] it was 1.8 µM; in assay [4], greater than 10 µM; at TP53-binding protein 1 it was greater than 10 µM; in assay [5], 2.2 µM. The compound further had an IC50 on PHD finger protein 23 greater than 10 µM.

For `CCN1Cc2ccc(NC(=O)c3ccc(C(=O)N4CCC(C5CCCN5)CC4)c(Nc4ccccc4)c3)cc2C1` (stereo not drawn), the IC50 was 5.1 µM in assay [1]; greater than 10 µM in assay [2]; greater than 10 µM in assay [4]; greater than 10 µM at TP53-binding protein 1; greater than 10 µM against PHD finger protein 23.

In the case of `O=C(c1ccc(C(=O)N2CCC(N3CCCC3)CC2)c(Nc2ccccc2)c1)N1CCC(N2CCCC2)CC1`, the IC50 in assay [1] was 9 µM; in assay [2], greater than 10 µM; in assay [3], 0.064 µM; in assay [4], greater than 10 µM; at TP53-binding protein 1, greater than 10 µM; in assay [5] it was 0.049 µM. The compound further had an IC50 on PHD finger protein 23 greater than 10 µM.

Regarding `O=C(c1ccc(CN2CCC(N3CCCC3)CC2)cc1)N1CCC(N2CCCC2)CC1`, the IC50 was 8.1 µM in assay [1]; greater than 10 µM in assay [2]; 0.14 µM in assay [3]; greater than 10 µM in assay [4]; greater than 10 µM on TP53-binding protein 1; 0.13 µM in assay [5]. The same compound came in with an IC50 against PHD finger protein 23 greater than 10 µM.

For `O=C(c1c(F)c(F)c(C(=O)N2CCC(N3CCCC3)CC2)c(F)c1F)N1CCC(N2CCCC2)CC1`, the IC50 in assay [1] is greater than 10 µM; in assay [2] it was greater than 10 µM; in assay [3], 0.21 µM; in assay [4] it was greater than 10 µM; at TP53-binding protein 1 it was greater than 10 µM; in assay [5], 0.13 µM. The compound further returned an IC50 at PHD finger protein 23 greater than 10 µM.

For the compound `O=C(c1ccc(C(=O)N2CCC(N3CCCC3)CC2)c(Br)c1)N1CCC(N2CCCC2)CC1`, the IC50 in assay [1] was 7.8 µM; in assay [2], greater than 10 µM; in assay [3] it was 0.12 µM; in assay [4], greater than 10 µM; on TP53-binding protein 1, greater than 10 µM; in assay [5], 0.074 µM. This compound registered an IC50 against PHD finger protein 23 greater than 10 µM.

In the case of `O=C(c1ccc(C(=O)N2CCC(N3CCCC3)CC2)c(NCc2ccccc2)c1)N1CCC(N2CCCC2)CC1`, the IC50 in assay [1] is greater than 10 µM; in assay [2] it was greater than 10 µM; in assay [3], 0.039 µM; in assay [4], greater than 10 µM; at TP53-binding protein 1 it was 8.7 µM; in assay [5], 0.05 µM. Besides, the IC50 at PHD finger protein 23 was greater than 10 µM.

For the compound `O=C(c1cncc(Br)c1)N1CCC(N2CCCC2)CC1`, the IC50 in assay [1] was greater than 10 µM; in assay [2], greater than 10 µM; in assay [3] it was 3.1 µM; in assay [4] it was greater than 10 µM; on TP53-binding protein 1, greater than 10 µM; in assay [5], 4.7 µM. This compound returned an IC50 at PHD finger protein 23 greater than 10 µM.

Turning to `O=C(c1ccc(C(=O)N2CCC3(CCNC3)CC2)cc1)N1CCC(N2CCCC2)CC1`, the IC50 in assay [1] is greater than 10 µM; in assay [2], greater than 10 µM; in assay [3], 0.56 µM; in assay [4], greater than 10 µM; on TP53-binding protein 1, greater than 10 µM; in assay [5] it was 0.62 µM. This compound registered an IC50 on PHD finger protein 23 greater than 10 µM.

Consider `O=C(c1ccc(C(=O)N2CCC(N3CCCC3)CC2)c([N+](=O)[O-])c1)N1CCC(N2CCCC2)CC1`, for which the IC50 in assay [1] was greater than 10 µM; in assay [2] it was greater than 10 µM; in assay [3], 0.16 µM; in assay [4] it was greater than 10 µM; at TP53-binding protein 1 it was greater than 10 µM; in assay [5] it was 0.088 µM. The same compound yielded an IC50 at PHD finger protein 23 greater than 10 µM.

With `Nc1cc(C(=O)N2CCC(N3CCCC3)CC2)ccc1C(=O)N1CCC(N2CCCC2)CC1`, the IC50 in assay [1] was greater than 10 µM; in assay [2], greater than 10 µM; in assay [3], 0.23 µM; in assay [4], greater than 10 µM; at TP53-binding protein 1, greater than 10 µM; in assay [5], 0.22 µM. Besides, the 50% inhibitory concentration (IC50) on PHD finger protein 23 was greater than 10 µM.

As for `O=C(c1ccc(C(=O)N2CC(N3CCCC3)C2)cc1)N1CCC(N2CCCC2)CC1`, the IC50 was greater than 10 µM in assay [1]; greater than 10 µM in assay [2]; 0.33 µM in assay [3]; greater than 10 µM in assay [4]; greater than 10 µM on TP53-binding protein 1; 0.3 µM in assay [5]. The compound further displayed an IC50 at PHD finger protein 23 greater than 10 µM.

As to `O=C(c1ccc(C(=O)N2CCC(N3CCCC3)CC2)o1)N1CCC(N2CCCC2)CC1`, the IC50 is greater than 10 µM in assay [1]; greater than 10 µM in assay [2]; 0.53 µM in assay [3]; greater than 10 µM in assay [4]; greater than 10 µM on TP53-binding protein 1; 0.31 µM in assay [5]. For the same compound, on PHD finger protein 23, the IC50 is greater than 10 µM.

Turning to `CCN1Cc2ccc(NC(=O)c3ccc(C(=O)N4CCC(C5CCCN5)CC4)cc3)cc2C1` (stereo not drawn), the IC50 (in assay [1]; in assay [2]; in assay [4]; on TP53-binding protein 1; at PHD finger protein 23) was greater than 10 µM each time.

As for `O=C(c1ccc(C(=O)N2CCC(N3CCCC3)CC2)cc1)N1CCC(C2CCCCC2)CC1`, the IC50 in assay [1] was 8.1 µM; in assay [2], greater than 10 µM; in assay [3], 2.4 µM; in assay [4] it was greater than 10 µM; at TP53-binding protein 1, greater than 10 µM; in assay [5] it was 1.6 µM.

As usually defined, the IC50 is the concentration at which inhibition is half-maximal. High values mean lower potency, low ones higher potency.

For the origin of these results see ChEMBL document CHEMBL2424619, “Small-molecule ligands of methyl-lysine binding proteins: optimization of selectivity for L3MBTL3” (J Med Chem, 2013).
